The values that follow come from ChEMBL document CHEMBL3351413, “Development of quinone analogues as dynamin GTPase inhibitors” (Eur J Med Chem, 2014).

The structures appear in SMILES notation. Calls of active or inactive are those of the source. The calls are words filed in the database; no cut-off is given here.

The target of one experiment is T1, Dynamin-2 (Rattus norvegicus) (UniProt P39052).
T1 sequence (whole entry): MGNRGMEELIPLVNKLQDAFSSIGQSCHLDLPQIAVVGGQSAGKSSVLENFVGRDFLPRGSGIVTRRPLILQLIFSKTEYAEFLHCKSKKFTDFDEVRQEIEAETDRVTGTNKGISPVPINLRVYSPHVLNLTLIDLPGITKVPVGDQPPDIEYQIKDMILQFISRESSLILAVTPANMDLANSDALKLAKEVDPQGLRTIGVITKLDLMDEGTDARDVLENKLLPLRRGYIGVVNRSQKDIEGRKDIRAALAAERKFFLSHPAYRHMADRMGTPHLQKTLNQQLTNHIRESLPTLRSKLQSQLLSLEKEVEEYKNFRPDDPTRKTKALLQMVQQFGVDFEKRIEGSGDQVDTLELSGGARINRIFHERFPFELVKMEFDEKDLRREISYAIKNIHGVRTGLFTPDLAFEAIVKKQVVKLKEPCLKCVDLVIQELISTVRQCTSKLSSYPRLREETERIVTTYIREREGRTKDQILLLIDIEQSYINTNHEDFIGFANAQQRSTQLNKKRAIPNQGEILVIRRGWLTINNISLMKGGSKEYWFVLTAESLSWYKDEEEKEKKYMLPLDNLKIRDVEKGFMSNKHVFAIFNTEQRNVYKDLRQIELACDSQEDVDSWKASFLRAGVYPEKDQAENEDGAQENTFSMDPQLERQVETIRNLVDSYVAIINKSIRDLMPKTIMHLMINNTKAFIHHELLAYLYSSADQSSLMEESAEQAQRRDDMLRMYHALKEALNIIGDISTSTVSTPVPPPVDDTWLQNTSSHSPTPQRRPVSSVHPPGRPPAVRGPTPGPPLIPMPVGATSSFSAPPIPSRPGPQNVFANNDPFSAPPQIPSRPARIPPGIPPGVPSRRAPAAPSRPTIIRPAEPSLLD
As to the kind of experiment: Inhibition of phosphatidylserine-stimulated GTPase activity of recombinant rat Dynamin 2 expressed in Sf21 cells assessed as inhibition of orthophosphate release from GTP up to 300 uM by malachite green method.
Settings: not given
Summed up: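 His-6-tagged rat dynII from pIEx-6-transfected Sf21 cells (polyethylenimine, DNA:PEI 1:5, 48 h), purified on GST-Amph2-SH3-sepharose. Enzyme at 50 nM final was stimulated with phosphatidylserine liposomes for 90 min. GTP-derived Pi release was read colorimetrically with Malachite Green. Final DMSO was at most 3.3%.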
Regarding `O=C1C=C(NCc2ccccc2)C(=O)C=C1NCc1ccccc1`, the inhibition result was “inactive”.

Tested on in the next experiment: not listed separately
The experiment can be described thus: Inhibition of phosphatidylserine-stimulated GTPase activity of sheep brain Dynamin 1 expressed in Sf21 cells assessed as inhibition of orthophosphate release from GTP by malachite green method. More on the design: species or system Ovis aries.
Settings: not given
The essentials:
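DynI at 50 nM, stimulated with phosphatidylserine liposomes for 30 min. Pi release from GTP detected colorimetrically by malachite green. Compounds diluted from DMSO stocks, final DMSO at most 3.3%.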
On to `O=C1C=C(Nc2ccc(CO)cc2)C(=O)C=C1Nc1ccc(CO)cc1`, for which the half-maximal inhibitory concentration (IC50) (as a rule, the concentration that inhibits the measured activity by half) came out at 21.5 µM.
With `O=C1C=C(NCCO)C(=O)C=C1NCCO`, the IC50 worked out at 116 µM.
Consider `O=C1C=C(Nc2ccccc2C(=O)O)C(=O)C=C1Nc1ccccc1C(=O)O`, for which the IC50 amounted to 50.2 µM.
Same read-out and setting: to `O=C1C=C(NCCCBr)C(=O)C=C1NCCCBr` belongs 58 µM; to `O=C1C=C(Nc2cccc(O)c2)C(=O)c2ccccc21`, 109 µM; to `O=C1C=C(Nc2ccc(O)cc2)C(=O)c2ccccc21`, 22.4 µM.
On to `O=C1C=C(Nc2ccc(C(=O)O)cc2)C(=O)C=C1Nc1ccc(C(=O)O)cc1`, for which the IC50 amounted to 10.6 µM.
With `O=C1C=C(Nc2ccccc2Br)C(=O)C=C1Nc1ccccc1Br`, the IC50 amounted to 387 µM.
Regarding `O=C1C=C(Nc2ccc(O)cc2)C(=O)C=C1Nc1ccc(O)cc1`, the IC50 turned out to be 11.1 µM.
Take `O=C1C=C(Nc2ccccc2CO)C(=O)C=C1Nc1ccccc1CO`: the IC50 is above 300 µM.
The same measure, in the same setting: to `O=C1C=C(Nc2cccc(C(=O)O)c2)C(=O)C=C1Nc1cccc(C(=O)O)c1` belongs 25.4 µM; to `O=C1C=C(NCc2ccc(C(=O)O)cc2)C(=O)C=C1NCc1ccc(C(=O)O)cc1`, 29 µM; to `O=C1C=C(Nc2cccc(O)c2)C(=O)C=C1Nc1cccc(O)c1`, 57.9 µM.
Same read-out and setting: the value for `O=C1C=C(NCc2ccc(O)cc2)C(=O)c2ccccc21` was 150 µM; that for `O=C1C=C(NCc2ccc(O)cc2)C(=O)C=C1NCc1ccc(O)cc1` was 112 µM.
Same read-out and setting: to `COc1cccc(NC2=CC(=O)C(Nc3cccc(OC)c3)=CC2=O)c1` belongs above 300 µM.
For `O=C1C=C(NCc2ccccc2)C(=O)C=C1NCc1ccccc1`, the IC50 turned out to be 273 µM.
The same measure, in the same setting: to `COc1ccc(NC2=CC(=O)C(Nc3ccc(OC)cc3)=CC2=O)cc1` belongs above 300 µM; to `O=C(O)c1ccccc1NC1=CC(=O)c2ccccc2C1=O`, 314 µM; to `O=C1C=C(Nc2ccc(CO)cc2)C(=O)c2ccccc21`, 29.5 µM.
Still for that read-out and setting: the value for `CN(C)CCNC1=CC(=O)C(NCCN(C)C)=CC1=O` was above 300 µM; that for `COc1ccc(CNC2=CC(=O)C(NCc3ccc(OC)cc3)=CC2=O)cc1` was 170 µM; that for `O=C1C=C(Nc2cccc(CO)c2)C(=O)c2ccccc21` was 30.3 µM.
The same measure, in the same setting: to `CCCCCCNC1=CC(=O)C(NCCCCCC)=CC1=O` belongs above 300 µM.

Tested on in the next experiment: not listed separately
As to the kind of experiment: Competitive inhibition of phosphatidylserine-stimulated GTPase activity of sheep brain Dynamin 1 expressed in Sf21 cells by Lineweaver-Burk plot method in presence of Mg2+ and GTP. Particulars: Ovis aries.
`O=C1C=C(Nc2ccc(CO)cc2)C(=O)C=C1Nc1ccc(CO)cc1`: the inhibition result is “Active”.

The next experiment addresses T2, Dynamin-2 (Rattus norvegicus, UniProt P39052).
T2 sequence (P39052 whole entry): T1 sequence (whole entry)
As to the kind of experiment: Inhibition of phosphatidylserine-stimulated GTPase activity of recombinant rat Dynamin 2 expressed in Sf21 cells assessed as inhibition of orthophosphate release from GTP by malachite green method.
Settings: not given
Summed up:
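His-6-tagged rat dynII expressed in Sf21 cells after polyethylenimine transfection (48 h), purified on GST-Amph2-SH3-sepharose. Enzyme at 50 nM, stimulated with phosphatidylserine liposomes for 90 min. Pi release from GTP read colorimetrically with malachite green. Final DMSO at most 3.3%.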
In the case of `O=C1C=C(Nc2ccc(C(=O)O)cc2)C(=O)C=C1Nc1ccc(C(=O)O)cc1`, the IC50 worked out at 9.1 µM.
Regarding `O=C1C=C(Nc2ccc(O)cc2)C(=O)C=C1Nc1ccc(O)cc1`, the IC50 was 23.6 µM.
Consider `O=C1C=C(Nc2cccc(C(=O)O)c2)C(=O)C=C1Nc1cccc(C(=O)O)c1`, for which the IC50 was found to be 14.7 µM.
The same measure, in the same setting: the value for `O=C1C=C(Nc2cccc(O)c2)C(=O)C=C1Nc1cccc(O)c1` was 43.7 µM.

Tested on in a further experiment: not listed separately
As to the kind of experiment: Inhibition of phosphatidylserine-stimulated GTPase activity of sheep brain Dynamin 1 expressed in Sf21 cells assessed as inhibition of orthophosphate release from GTP up to 300 uM by malachite green method. Particulars: Ovis aries. The essentials: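 DynI at 50 nM final was stimulated with phosphatidylserine liposomes for 30 min. Orthophosphate released from GTP was detected colorimetrically by Malachite Green. Compounds came from 30 mM DMSO stocks diluted in 50% DMSO/20 mM Tris-HCl pH 7.4; final DMSO was at most 3.3%.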
In the case of `CCCNC1=CC(=O)C(NCCC)=CC1=O`, the inhibition result was “inactive”.
Regarding `O=C1C=C(Nc2cccc(CO)c2)C(=O)C=C1Nc1cccc(CO)c1`, the inhibition entry was “inactive”.
Same read-out and setting: the value for `COCCCNC1=CC(=O)C(NCCCOC)=CC1=O` was “inactive”; that for `O=C(O)c1ccc(NC2=CC(=O)c3ccccc3C2=O)cc1` was “inactive”.
Same read-out and setting: to `O=C1C=C(NCCCO)C(=O)c2ccccc21` belongs “inactive”; to `O=C1C=C(NCc2ccc(F)cc2)C(=O)C=C1NCc1ccc(F)cc1`, “inactive”.
Regarding `O=C1C=C(NCc2ccc(Cl)cc2)C(=O)C=C1NCc1ccc(Cl)cc1`, the inhibition entry was “inactive”.
Same read-out and setting: to `COc1ccc(CNC2=CC(=O)c3ccccc3C2=O)cc1` belongs “inactive”.
Still for that read-out and setting: to `O=C1C=C(NCc2ccccc2)C(=O)c2ccccc21` belongs “inactive”; to `O=C1C=C(NCCCCO)C(=O)C=C1NCCCCO`, “inactive”.
For `O=C1C=C(NCCCCl)C(=O)C=C1NCCCCl`, the inhibition result is “inactive”.
The same measure, in the same setting: the value for `O=C1C=C(Nc2ccccc2)C(=O)C=C1Nc1ccccc1` was “inactive”.
As for `Cc1ccc(CNC2=CC(=O)C(NCc3ccc(C)cc3)=CC2=O)cc1`, the inhibition entry is “inactive”.
Consider `Cc1ccccc1NC1=CC(=O)C(Nc2ccccc2C)=CC1=O`, for which the inhibition result was “inactive”.
On the same count and under the same terms, to `O=C(O)c1cccc(NC2=CC(=O)c3ccccc3C2=O)c1` belongs “inactive”.
Take `COCCNC1=CC(=O)C(NCCOC)=CC1=O`: the inhibition entry is “inactive”.
Still for that read-out and setting: to `CCCCNC1=CC(=O)C(NCCCC)=CC1=O` belongs “inactive”; to `COc1ccccc1NC1=CC(=O)C(Nc2ccccc2OC)=CC1=O`, “inactive”; to `CSCCNC1=CC(=O)C(NCCSC)=CC1=O`, “inactive”.
Still for that read-out and setting: to `O=C1C=C(NCCO)C(=O)c2ccccc21` belongs “inactive”; to `CCNC1=CC(=O)C(NCC)=CC1=O`, “inactive”.
On the same count and under the same terms, to `O=C1C=C(NCCc2ccccc2)C(=O)C=C1NCCc1ccccc1` belongs “inactive”; to `O=C1C=C(NCc2ccccc2)C(=O)C=C1NCc1ccccc1`, “inactive”.
As to `O=C1C=C(NCc2ccc(Br)cc2)C(=O)C=C1NCc1ccc(Br)cc1`, the inhibition entry was “inactive”.
Still for that read-out and setting: the value for `O=C1C=C(Nc2ccccc2)C(=O)c2ccccc21` was “inactive”; that for `CCCCCNC1=CC(=O)C(NCCCCC)=CC1=O` was “inactive”; that for `CC(C)CCNC1=CC(=O)C(NCCC(C)C)=CC1=O` was “inactive”.
With `O=C1C=C(NCCCO)C(=O)C=C1NCCCO`, the inhibition entry is “inactive”.
Still for that read-out and setting: the value for `C=CCNC1=CC(=O)C(NCC=C)=CC1=O` was “inactive”.
On the same count and under the same terms, to `O=C1C=C(NCc2cccnc2)C(=O)C=C1NCc1cccnc1` belongs “inactive”.

A further experiment addresses T3, Dynamin-1 (Homo sapiens) (UniProt Q05193).
T3 sequence (whole entry): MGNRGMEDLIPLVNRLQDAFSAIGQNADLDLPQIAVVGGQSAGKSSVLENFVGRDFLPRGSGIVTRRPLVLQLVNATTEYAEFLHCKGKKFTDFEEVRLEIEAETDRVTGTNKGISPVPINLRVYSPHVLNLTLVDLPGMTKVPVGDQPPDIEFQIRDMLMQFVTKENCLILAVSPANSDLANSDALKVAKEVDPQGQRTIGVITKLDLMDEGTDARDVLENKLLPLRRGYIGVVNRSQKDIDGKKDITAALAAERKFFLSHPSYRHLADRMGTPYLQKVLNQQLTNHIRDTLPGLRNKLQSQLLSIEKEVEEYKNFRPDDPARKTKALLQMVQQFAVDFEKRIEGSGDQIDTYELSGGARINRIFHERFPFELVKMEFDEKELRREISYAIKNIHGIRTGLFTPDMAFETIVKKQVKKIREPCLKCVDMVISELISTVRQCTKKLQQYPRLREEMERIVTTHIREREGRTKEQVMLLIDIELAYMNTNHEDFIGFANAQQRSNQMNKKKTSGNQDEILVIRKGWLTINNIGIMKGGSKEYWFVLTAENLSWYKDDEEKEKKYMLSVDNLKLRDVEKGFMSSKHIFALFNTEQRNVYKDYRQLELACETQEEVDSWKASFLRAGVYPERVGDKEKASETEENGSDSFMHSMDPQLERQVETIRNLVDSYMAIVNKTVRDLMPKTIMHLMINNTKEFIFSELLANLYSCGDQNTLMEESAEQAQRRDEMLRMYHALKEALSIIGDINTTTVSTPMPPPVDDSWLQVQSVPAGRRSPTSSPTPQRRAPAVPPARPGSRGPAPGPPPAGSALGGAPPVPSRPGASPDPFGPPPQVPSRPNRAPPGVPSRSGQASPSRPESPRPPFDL
The experiment can be described thus: Inhibition of Dynamin 1 in serum-starved human U2OS cells assessed as inhibition of clathrin-mediated Alexa-495-cojugated transferrin uptake pretreated up to 300 uM for 30 mins by high-content imaging method. Type of experiment: cell-based.
Settings: not given
Summed up:
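U2OS cells plated on fibronectin-coated glass to 70–80% confluency and serum-starved overnight (16 h). Pretreated with compound or 1% DMSO vehicle for 30 min, then given fluorescent transferrin for 8 min at 37 °C.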
With `O=C1C=C(Nc2cccc(O)c2)C(=O)C=C1Nc1cccc(O)c1`, the inhibition entry was “inactive”.
